Active and inactive are the calls of the source. The rule behind the calls is not given here.
Columns and labels:
[1] = (§1) Inhibition of recombinant full length Aedes aegypti AChE1 expressed in baculovirus-infected Sf9 insect cells using acetylthiocholine iodide as substrate measured over 60 secs by Ellman's method
Method in brief: (§2)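 Secreted, non-purified recombinant enzyme in growth medium, tested as enzyme source. Ellman assay at 30 °C in 0.1 M phosphate buffer pH 7.4 with 0.2 mM DTNB and 1 mM acetylthiocholine iodide; A412 followed over 60 s. Compound (100 mM DMSO stock) tested at eight concentrations, maximum 1 mM. Activity set relative to eight uninhibited controls per plate; IC50 from three-parameter variable-slope fit; 2-3 independent replicates.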

[2] = Selectivity ratio of IC50 for recombinant human AChE expressed in HEK293F cells to IC50 for recombinant full length Anopheles gambiae AChE1 expressed in baculovirus-infected Sf9 insect cells
Method in brief: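 Ratio of the hAChE IC50 divided by the higher of the AgAChE1 or AaAChE1 IC50. Each IC50 came from an Ellman assay (1 mM acetylthiocholine, 0.2 mM DTNB, pH 7.4, 30 °C) with eight concentrations up to 1 mM, using 2-3 replicates.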

Acetylcholinesterase [3] = target: Acetylcholinesterase (Anopheles gambiae, UniProt Q869C3); test: (§3) Inhibition of recombinant full length Anopheles gambiae AChE1 expressed in baculovirus-infected Sf9 insect cells using acetylthiocholine iodide as substrate measured over 60 secs by Ellman's method
Acetylcholinesterase [4] = target: Acetylcholinesterase (Anopheles gambiae, UniProt Q869C3, G122S); test: Inhibition of recombinant full length Anopheles gambiae AChE1 G122S mutant expressed in baculovirus-infected Sf9 insect cells using acetylthiocholine iodide as substrate measured over 60 secs by Ellman's method
Acetylcholinesterase [5] = target: Acetylcholinesterase (Homo sapiens, UniProt P22303); test: Inhibition of recombinant human AChE expressed in HEK293F cells using acetylthiocholine iodide as substrate measured over 60 secs by Ellman's method; set-up: species or system HEK293
Aedes aegypti [6] = test: as §1; method in brief: as §2
[7] = target: Acetylcholinesterase (Anopheles gambiae) (UniProt Q869C3); test: Inhibition of recombinant full length Anopheles gambiae AChE1 expressed in baculovirus-infected Sf9 insect cells at 1 mM using acetylthiocholine iodide as substrate measured over 60 secs by Ellman's method; method in brief: as §2
Aedes aegypti [8] = test: Inhibition of recombinant full length Aedes aegypti AChE1 expressed in baculovirus-infected Sf9 insect cells at 1 mM using acetylthiocholine iodide as substrate measured over 60 secs by Ellman's method; method in brief: as §2
[9] = target: Acetylcholinesterase (Anopheles gambiae) (UniProt Q869C3); test: as §3
[10] = tested on: Acetylcholinesterase (Anopheles gambiae), Q869C3 [G122S]; test: Inhibition of recombinant full length Anopheles gambiae AChE1 G122S mutant expressed in baculovirus-infected Sf9 insect cells up to 1 mM using acetylthiocholine iodide as substrate measured over 60 secs by Ellman's method; method in brief: as §2

Compound | IC50 [1] | Ratio IC50 [2] | IC50 (Acetylcholinesterase [3]) | IC50 (Acetylcholinesterase [4]) | IC50 (Acetylcholinesterase [5]) | inhibition (Aedes aegypti [6]) | inhibition [7] | inhibition (Aedes aegypti [8]) | inhibition [9] | inhibition [10]
S=C(NCCN1CCCCC1)Nc1cccc(Cl)c1 | 120 µM | 1 | 140 µM | 22 µM | 190 µM |  |  |  |  | 
FC(F)(F)c1ccc(NC(=S)NCCN2CCCCC2)cc1 | > 200 µM |  | > 200 µM | > 200 µM | > 200 µM |  |  |  |  | 
COc1ccc(NC(=S)NCCN2CCCCC2)cc1 | 28 µM | 4 | 29 µM | 94 µM | 120 µM |  |  |  |  | 
COc1ccc(NC(S)=NCCN2CCC(C)CC2)cc1Cl | 0.63 µM | 13 | 0.96 µM | 24 µM | 12 µM | Dose-dependent effect | 90% | 90% | Dose-dependent effect | 
NS(=O)(=O)c1ccc(NC(=S)NCCN2CCOCC2)cc1 | > 200 µM |  | > 200 µM |  | > 200 µM |  |  |  |  | inactive
CN(C)CCN=C(S)Nc1ccccc1Cl |  | > 12 |  |  |  |  |  |  |  | 
COc1cc(NC(=S)NCCN2CCOCC2)ccc1Cl | > 200 µM |  | > 200 µM | > 200 µM | > 200 µM |  |  |  |  | 
COc1ccc(NC(S)=NCCN2CCOCC2)cc1 |  | > 18 | 11 µM | > 200 µM | > 200 µM |  |  |  |  | 
CN(C)CCNC(=S)Nc1ccccc1Cl | 14 µM |  | 17 µM | > 200 µM | > 200 µM |  |  |  |  | 
COc1ccccc1NC(=S)NCCN1CCCCC1 | 22 µM | 1 | 29 µM | 66 µM | 32 µM |  |  |  |  | 
